This is a sample that favours compounds with a hit; in the whole collection about 2.1% have one here.
PDI turbidity: inhibitors of human protein disulfide isomerase | inhibition, % at 10 µM | P07237 | PDI insulin aggregation turbidity, A650, 90 min | 0.052% of 350,000 active | AID 588391;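 active = mean inhibition across replicates of 30% or more, whatever share of single replicates reach that level; inconclusive = mean inhibition below 30% while every single replicate reaches 30%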
ERp5 inh: ERp5 (human) disulfide isomerase inhibition; Q15084; ERp5 insulin aggregation, absorbance 650 nm, 90 min; inhibition, % at 9.99 µM; 0.05% of 350,000 active; AID 651711;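 active = mean replicate inhibition above about 25%, with every replicate also reaching it, limit read from the data, passing the limit was not always enough; inconclusive = only one of those two criteria met; inactive = neither criterion met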
FGF22 binding: FGF22 (human) thermal shift binding | recombinant FGF22 thermal shift, SYPRO orange fluorescence; percent of sucrose octasulfate shift, DMSO zero | activity (Tm shift, normalised), % at 9.99 µM | 1.5% of 340,000 active | AID 651658;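 active = mean Tm shift, scaled 0 neutral to 100 positive control, at about 1.3% or above, every replicate too, limit read from the data; inconclusive = no clear call, values can overlap the other calls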
Target sequence (Q9HCT0 whole entry, looked up): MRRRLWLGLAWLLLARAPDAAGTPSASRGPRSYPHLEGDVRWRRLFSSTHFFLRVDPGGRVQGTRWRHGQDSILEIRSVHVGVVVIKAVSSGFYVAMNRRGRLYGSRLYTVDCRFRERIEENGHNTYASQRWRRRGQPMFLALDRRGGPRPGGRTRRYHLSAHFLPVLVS
FN deposition inh: fibronectin deposition inhibition | AH1F fibroblasts, Alexa488-fibronectin deposition fluorescence, overnight | inhibition, % at 12.6 µM | 0.086% of 350,000 active;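 active = mean inhibition across replicates of 30% or more, regardless of how many single replicates reach that level; inconclusive = mean under 30% yet at least half of replicates reach 30%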;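 note: positive control wells lacked labelled fibronectin entirely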
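Schedule: 1 h cell adhesion before compound, then overnight fibronectin incubation; test system: AH1F fibroblast monolayer depositing Alexa488-labelled fibronectin into matrix; quantity: 10000 AH1F cells per well; probe or stimulus: fluorescent fibronectin at 24 nM final; signal: fluorescence, ex 485 nm, em 525 nm; evaluation: percent inhibition as loss of matrix-bound fibronectin fluorescence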
MLL AF4-AF9 inh: blocks AF4 peptide binding to human AF9. inhibition, % at 10 µM. 0.47% of 350,000 active. AlphaScreen, biotin-AF4 peptide binding to FLAG-AF9. P42568;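 active = every replicate reaching a set inhibition limit, whatever the replicate mean, cut at about 25% in these data; inconclusive = mean inhibition reaches that limit but some replicates miss it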;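 note: 0% = plate neutral control median and 100% = total signal loss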
ARNT TACC3 PPI: disrupts binding between human ARNT and TACC3; Q9Y6A5; AlphaScreen His-ARNT PAS-B/GST-TACC3 binding, luminescence; TACC3 fragment carries E629A point mutation; inhibition, % at 9.99 µM; 0.66% of 390,000 active; AID 623870;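 active = mean inhibition of replicates at least 50% and at least half of replicates each reaching 50%; inconclusive = half or more replicates reach 50% but mean below 50%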;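 note: 0% = complete ARNT plus TACC3 wells and 100% = ARNT alone without TACC3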
* hit, by the source's call; ? = inconclusive; · = not tested or not shown; + = active, no number.

SMILES | PDI turbidity | ERp5 inh | FGF22 binding | FN deposition inh | MLL AF4-AF9 inh | ARNT TACC3 PPI
COc1ccc(NC(=O)Nc2ccc3c(c2)C(=O)N([C@@H](C)CO)C[C@@H](C)[C@@H](CN(C)CC2CC2)OCCCC[C@@H](C)O3)cc1 | · | -0.5 | -0.6 | -2.6 | 25.6* | 8.6
CC(C)NC(=O)N(C)C[C@H]1Oc2ccc(NC(=O)C3CCCCC3)cc2CC(=O)N([C@@H](C)CO)C[C@H]1C | · | 1.9 | 0.0 | · | -3.3 | -6.0
CO[C@H]1CN(C)C(=O)c2ccc(NC(=O)Nc3ccccc3Cl)cc2OC[C@@H](C)NC[C@@H]1C | · | 2.9 | 0.1 | 10.1 | 4.0 | 2.3
CN1C(=O)c2cc(NC(=O)C3CCCCC3)ccc2OC[C@H]2O[C@H](CC(=O)NC3CCCC3)CC[C@@H]21 | · | · | · | 2.6 | · | ·
CCOC(=O)c1cnc2nc(N3CCOCC3)nn2c1N | 0.2 | 9.9 | 0.1 | -12.3 | -0.4 | -6.9
CCN1[C@H](C(=O)NCCCN(C)C)[C@@H](CO)[C@@H]2Cn3c(ccc(-c4ccccc4OC)c3=O)[C@@H]21 | · | 2.9 | · | · | -10.6 | ·
COc1cc(/C=N/NC(=O)c2cccc(NC(=O)c3ccccc3C)c2)ccc1O | 0.6 | 0.1 | -0.2 | -7.4 | -2.5 | 12.9
COc1ccc(CNC(=O)C[C@@H]2CC[C@H]3[C@@H](COc4ccc(NC(=O)C5CC5)cc4C(=O)N3C)O2)cc1 | · | -7.3 | -0.2 | -5.6 | -2.2 | +
O=C(O)C(Cc1c[nH]c2ccccc12)NS(=O)(=O)c1ccc(Cl)cc1 (centres undefined) | -1.4 | -4.3 | 43.5* | -12.7 | -1.4 | -10.0
N#CCC(=O)c1ccccc1Oc1ccc(Cl)cc1 | 0.5 | 1.2 | 43.7* | 4.8 | -1.5 | -3.5
Cn1c(N)c(S(=O)(=O)NCc2ccccc2)c(=O)n(C)c1=O | 7.1 | -0.3 | 0.1 | 8.0 | -2.1 | 1.0
COc1cccc(CNC(=O)COC(=O)c2c(NC(C)=O)sc(C)c2C)c1 | 6.2 | 6.1 | 43.0* | 5.9 | 0.0 | -5.3
COc1ccc(NC(=O)N(C)C[C@H]2OCCCC[C@H](C)Oc3ccc(NC(=O)CCCN(C)C)cc3C(=O)N([C@@H](C)CO)C[C@H]2C)cc1 | · | -0.8 | -0.4 | · | 0.3 | -12.3
Cc1cc(NC(=O)CSc2nnc(CNC(=O)c3ccc(C(C)(C)C)cc3)o2)no1 | 16.6 | 1.2 | 0.1 | -6.6 | -2.9 | 47.1*
O=C(c1cn[nH]c1)N1CCc2c([nH]c3ccccc23)C1c1c(F)cccc1Cl (centres undefined) | -0.6 | 0.8 | 43.5* | 3.4 | 8.9 | 3.9
Cc1ccc(C(NC(=O)C(C)C)c2cc([N+](=O)[O-])c3cccnc3c2O)cc1 (centres undefined) | -3.4 | · | · | 14.2 | · | 50.3*
O=C(C[C@H]1CC[C@H]2[C@@H](COC[C@H](O)CN2S(=O)(=O)c2ccccc2)O1)NCC1CCCCC1 | · | 4.0 | -0.1 | -2.4 | 33.4* | 8.7
Brc1ccc(-c2cn3c(n2)CCc2ccc4cccnc4c2-3)cc1 | -3.9 | · | · | · | · | 47.2*
CCN(Cc1ccncc1)C(=O)CCc1nnc(CCc2ccc(OC)cc2)o1 | 8.1 | 3.2 | 43.8* | -0.8 | -0.6 | ·
O=C(Nc1nnc(-c2ccc(Br)cc2)o1)c1ccco1 | -0.3 | · | · | · | · | 35.2
CCOc1cccc(-c2c(C(=O)N/N=C/c3ccc(C)o3)nnn2-c2nonc2N)c1 | 3.8 | 26.7* | -0.1 | 6.0 | 0.5 | 7.7
CN(C)c1ccc2c(c1)[C@@H]1C[C@@H](CC(=O)NCc3cc(F)ccc3F)O[C@H](CO)[C@@H]1O2 | · | -2.7 | -0.5 | 2.7 | -4.7 | +
NNC(=O)c1cccc(S(=O)(=O)Nc2cccc(C(F)(F)F)c2)c1 | -2.3 | -3.9 | 0.1 | 11.1 | -2.3 | -9.2
COc1ccc(S(=O)(=O)N(C)C[C@H]2Oc3ccc(NC(=O)Cn4cnnn4)cc3CC(=O)N([C@H](C)CO)C[C@H]2C)cc1 | · | 17.9 | 0.1 | · | -0.1 | -8.0
Cc1cc(CSc2nc(C)cc(=O)[nH]2)c2ncccc2c1 | -13.1 | 1.5 | 43.0* | 2.0 | -0.7 | 1.8
C[C@H](CO)N1C[C@H](C)[C@@H](CN(C)C(=O)Nc2ccc(F)cc2)Oc2c(NS(=O)(=O)c3cn(C)cn3)cccc2C1=O | · | -4.5 | -0.2 | 17.1 | -0.5 | -18.1

Source: PubChem BioAssay
